Bioassay records: PubChem, several laboratories
STAT1 activator: STAT1 signaling activation | NIH 3T3 STAT1-luciferase reporter, IFN-gamma, luminescence; 100% = IFN-gamma alone, no compound | activation (% of control), % at 5.5 µM | 200,000 tested, 2.6% active | AID 932;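 active = activation above the screen-wide mean activation plus 3 SD, cut at about 130% in these data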;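 note: raw ratio to IFN-gamma control signal so 100% means no change and 0% no light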
STAT3 blocker: STAT3 signaling inhibition; 190,000 tested, 0.89% active; AID 862; inhibition, % at 5.5 µM; U3A cells, IL-6 STAT3-luciferase reporter, luminescence; host cell line lacks STAT1;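 active = inhibition above the mean inhibition across all screened compounds plus 3 SD, cut at about 44% in these data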;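 note: 0% = DMSO only wells and 100% = 100 µM nifuroxazide control wells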
STAT1 inh-1: inhibitors of IFN-gamma induced STAT1 signaling | NIH 3T3 STAT1-luciferase reporter, luminescence | AID 920 | 200,000 tested, 0.35% active | inhibition, % at 5.5 µM;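 active = inhibition above a set limit, the mean inhibition across all tested compounds plus 3 SD, cut at about 34% in these data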;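 note: 0% = IFN-gamma with DMSO and 100% = IFN-gamma with 300 µM nifuroxazide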
APP 5'UTR act: APP 5'UTR luciferase reporter activation; activation, % at 2 µM; 190,000 tested, 1% active; SH-SY5Y APP 5'UTR luciferase reporter, luminescence; zero percent = DMSO vehicle wells; AID 1276;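 active = activation above a set limit, based on mean plus 3 SD of controls, cut at about 140% in these data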
NF-kB expr up: NF-kB expression increase, human neuronal cells. NF-kB reporter expression; active compounds read high. fold change at 12.5 µM. 190,000 tested, 1.6% active; in the data active = fold change above about 3.3
STAT3 act: increases IL-6 driven STAT3 reporter signal | 190,000 tested, 0.91% active | AID 871 | activation (% of control), % at 5.6 µM | U3A cells, IL-6 STAT3-luciferase reporter, luminescence; 100% = signal with IL-6 EC80 alone;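 active = activation above the screen-wide mean of compound activation plus 3 SD, cut at about 130% in these data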;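 note: 0% = background luminescence of wells with medium and substrate only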
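Material: human STAT1-deficient U3A cells with stable STAT3-luciferase reporter / Probe or stimulus: IL-6 stimulus at 33 ng/mL final / Schedule: 1 h compound pre-exposure, 6 h IL-6 stimulation, 37 °C / Technique: luminescence / Read-out basis: percent of IL-6-only median luminescence / Control set: IL-6-only high control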
STAT1 inh-2: STAT1 inhibition, confirmation assay; inhibition, % at 5.5 µM; 200 tested, 55% active; shares compounds with STAT1 inh-1; AID 1263; NIH 3T3 STAT1-luciferase reporter, IFN-gamma, luminescence;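 active = triplicate mean inhibition exceeding the hit cutoff computed for the primary STAT1 screen, cut at about 35% in these data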;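 note: 0% = DMSO with IFN-gamma and 100% = 300 µM nifuroxazide with IFN-gamma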
NFkB inh STAT1ct: NF-kappaB inhibition in STAT1 inhibitor counter-screen | HEK293T NF-kB luciferase reporter, TNF-alpha induced, luminescence | 200 tested, 30% active | inhibition, % at 5.7 µM | shares compounds with STAT1 inh-1;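 active = inhibition above the mean of solvent-only control wells plus 3 SD of those wells, cut at about 15% in these data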;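 note: 0% = DMSO with TNF-alpha and 100% = MG-132 control with TNF-alpha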
STAT3 inh STAT1c: inhibits STAT3, counter-screen to STAT1 inhibitors | 200 tested, 20% active | inhibition, % at 5.7 µM | U3A cells, IL-6 STAT3 luciferase reporter, luminescence; cells lacking STAT1 | shares compounds with STAT1 inh-1;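 active = inhibition above the mean of solvent-only control wells plus 3 SD, set per campaign, cut at about 25% in these data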;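 note: 0% = IL-6 plus DMSO and 100% = IL-6 plus nifuroxazide control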
* hit, by the source's call. Hits are enriched below; roughly 4.9% of the tested compounds scored in any of these assays.

`CCN(CC)S(=O)(=O)c1ccc(N=Nc2c(C)[nH]n(C(N)=S)c2=O)cc1` gave STAT1 activator 115.5, STAT3 blocker -2.9, STAT1 inh-1 -23.9, APP 5'UTR act 21.9, NF-kB expr up 1.7 and STAT3 act 105.2.
c1ccc(CN2CCN(c3ncnc4c3[nH]c3ccccc34)CC2)cc1 was read as STAT1 activator 62.8, STAT3 blocker 8.0, STAT1 inh-1 41.3*, APP 5'UTR act -5.5, NF-kB expr up 0.27, STAT3 act 102.9, STAT1 inh-2 48.4*, NFkB inh STAT1ct 21.5* and STAT3 inh STAT1c 16.1.
CCOc1cc(/C=C2/SC(=S)N(C)C2=O)ccc1Oc1ccc([N+](=O)[O-])cc1[N+](=O)[O-] was read as STAT1 activator 99.0, STAT3 blocker 1.7, STAT1 inh-1 -0.6, APP 5'UTR act -1.9, NF-kB expr up 1.02 and STAT3 act 100.5.
Screening COc1cccc(N2CCN(c3ncnc4c3[nH]c3ccccc34)CC2C)c1 (stereo unspecified) returned STAT1 activator 68.6, STAT3 blocker 23.1, STAT1 inh-1 34.6*, APP 5'UTR act 0.0, NF-kB expr up 0.3, STAT3 act 84.3, STAT1 inh-2 45.6*, NFkB inh STAT1ct 25.1* and STAT3 inh STAT1c 36.5*.
For COc1ccccc1Nc1nc(-c2c(C)nc3ncccn23)cs1 the results were STAT1 activator 62.4, STAT3 blocker 39.7, STAT1 inh-1 39.2*, APP 5'UTR act -3.2, NF-kB expr up 0.97, STAT3 act 68.0, STAT1 inh-2 36.5*, NFkB inh STAT1ct 4.6 and STAT3 inh STAT1c 30.3*.
`Cc1cc(C)n(S(=O)(=O)/C=C/c2ccccc2)n1` gave STAT1 activator 65.3, STAT3 blocker 29.3, STAT1 inh-1 37.9*, APP 5'UTR act -17.4, NF-kB expr up 0.96, STAT3 act 77.8, STAT1 inh-2 42.4*, NFkB inh STAT1ct -3.2 and STAT3 inh STAT1c 3.5.
`CCOC(=O)C1CCCN(S(=O)(=O)c2cc(OCC(=O)NC3CCCCC3)c(C)cc2Cl)C1` (stereo unspecified) gave STAT1 activator 99.8, STAT3 blocker 18.6, STAT1 inh-1 0.2, APP 5'UTR act 10.5, NF-kB expr up 1.07 and STAT3 act 87.0.
`COc1ccc(-c2cc3nc(C)cc(NCCO)n3n2)cc1` gave STAT1 activator 105.3, STAT3 blocker 29.4, STAT1 inh-1 -5.8, APP 5'UTR act -3.2, NF-kB expr up 1.87 and STAT3 act 76.2.
Screening Oc1ccc(Oc2ccc3c(C(F)(F)F)cc(C(F)(F)F)nc3n2)cc1 returned STAT1 activator 43.9, STAT3 blocker 19.6, STAT1 inh-1 61.5*, APP 5'UTR act 30.7, NF-kB expr up 0.61, STAT3 act 84.7, STAT1 inh-2 53.6*, NFkB inh STAT1ct 22.6* and STAT3 inh STAT1c 13.7.
CCNc1nc(NC(C)(C)C)nc(N2CCCCC2)n1 was read as STAT1 activator 64.2, STAT3 blocker 12.9, STAT1 inh-1 38.6*, APP 5'UTR act 3.2, NF-kB expr up 1.62, STAT3 act 94.5, STAT1 inh-2 23.7, NFkB inh STAT1ct -6.5 and STAT3 inh STAT1c 18.7.
Screening COC(=O)c1ccc(C(=O)Nc2ccc(C(C)C)cc2N)cc1 returned STAT1 activator 104.5, STAT3 blocker 1.8, STAT1 inh-1 -6.9, APP 5'UTR act 58.1, NF-kB expr up 1.57 and STAT3 act 101.6.
Screening CCOc1ncccc1C(=O)OCc1ccc(Cl)cc1 returned STAT1 activator 99.4, STAT3 blocker 8.8, STAT1 inh-1 0.7, APP 5'UTR act 11.3, NF-kB expr up 1.11 and STAT3 act 95.6.
`COc1cccc(NC(=O)CSc2nnc(-c3cc(C)n(-c4ccccc4)c3C)o2)c1` gave STAT1 activator 64.5, STAT3 blocker 14.6, STAT1 inh-1 39.6*, APP 5'UTR act 37.6, NF-kB expr up 0.22, STAT3 act 94.0, STAT1 inh-2 18.2, NFkB inh STAT1ct 8.5 and STAT3 inh STAT1c -23.4.
For N#C/C(=N\Nc1cccc([N+](=O)[O-])c1)C(=O)c1ccc(Br)cc1 the results were STAT1 activator 35.0, STAT3 blocker 37.7, STAT1 inh-1 69.2*, APP 5'UTR act -6.9, NF-kB expr up 0.49, STAT3 act 72.0, STAT1 inh-2 43.8*, NFkB inh STAT1ct 12.1 and STAT3 inh STAT1c 29.1*.
`CCOC(=O)C1(CCc2ccccc2)CCN(C(=O)CN2C(=O)CSC2=O)CC1` gave STAT1 activator 109.7, STAT3 blocker 4.0, STAT1 inh-1 -12.2, APP 5'UTR act 1.6, NF-kB expr up 1.56 and STAT3 act 98.6.
Screening COc1cccc(C2c3[nH]c4ccccc4c3CCN2Cc2cnc(C)s2)c1OC (stereo unspecified) returned STAT1 activator 45.0, STAT3 blocker -27.1, STAT1 inh-1 60.0*, APP 5'UTR act 7.2, STAT3 act 128.7, STAT1 inh-2 15.3, NFkB inh STAT1ct 11.9 and STAT3 inh STAT1c -27.0.
Cc1ccc(-c2csc3ncnc(Sc4nnc(CN5CCCCCC5=O)o4)c23)cc1 was read as STAT1 activator 59.6, STAT3 blocker 26.7, STAT1 inh-1 44.0*, APP 5'UTR act -26.1, NF-kB expr up 0.35, STAT3 act 80.8, STAT1 inh-2 55.6*, NFkB inh STAT1ct 12.1 and STAT3 inh STAT1c 21.0.
For N/C(=N\OC(=O)/C=C/c1ccccc1)c1cccnc1 the results were STAT1 activator 115.7, STAT3 blocker 4.4, STAT1 inh-1 -18.5, APP 5'UTR act 55.2, NF-kB expr up 1.01 and STAT3 act 102.1.
`CCN(CC(=O)NCc1ccc(Cl)cc1)C(=O)/C=C/c1cccs1` gave STAT1 activator 36.3, STAT3 blocker -10.1, STAT1 inh-1 68.2*, APP 5'UTR act 0.5, NF-kB expr up 0.89, STAT3 act 109.2, STAT1 inh-2 7.7, NFkB inh STAT1ct 1.8 and STAT3 inh STAT1c 3.4.
`Cc1ccc(Nc2nc(N/N=C\c3ccc4c(c3)OCO4)nc(N3CCOCC3)n2)cc1` gave STAT1 activator 105.1, STAT3 blocker 8.8, STAT1 inh-1 -8.0, APP 5'UTR act -16.4, NF-kB expr up 0.33 and STAT3 act 97.1.
COc1c(F)c(F)c(C(=O)Nc2ccc(NC(=O)Cc3ccccc3)cc2)c(F)c1F was read as STAT1 activator 99.6, STAT3 blocker 11.0, STAT1 inh-1 -1.5, APP 5'UTR act -25.8, NF-kB expr up 1.18 and STAT3 act 93.8.
